Data set [1] in a line: Cytotoxicity against human cells MDA-MB-231 assessed as inhibition of cell growth incubated for 72 hrs by CellTiter 96 aqueous assay. Format: toxicity, cell-based. As to conditions: MDA-MB-231 cells. In short, it runs like this:
(§1)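 PC-3 or MDA-MB-231 cells were treated the day after seeding with serial dilutions, from 2000 nM for conjugates and 100 nM for MMAE, for 72 h. Then the assay was stopped, or run 72 h more after a medium change (single) or re-treatment (double). Controls got 0.05 % DMSO. Read-out was MTS absorbance at 490 nm after 90 min. IC50 by non-linear regression; ≥2 experiments, triplicates.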

Data set [2] can be described thus: Metabolic stability in mouse plasma assessed as half life at 5 uM measured upto 24 hrs by LC-HRMS analysis. It is filed as ADME, cell-free. Put shortly: (§2)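 Conjugates at 5 μM were incubated in human or mouse plasma at 37 °C, in duplicate. Samples were taken at t0, 0.25, 0.5, 1, 2, 4 and 24 h and quenched with 1 % formic acid in MeCN (2× volume). After centrifugation (14000 rpm, 4 °C), supernatants were diluted 1:1 with water and analysed by LC-HRMS.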

Data set [3] in a line: Cytotoxicity against human PC-3 cells assessed as inhibition of cell growth incubated for 72 hrs by CellTiter 96 aqueous assay. Format: toxicity, cell-based. Put shortly:
as §1

For data set [4], the target named is T1, Gastrin-releasing peptide receptor (Homo sapiens, UniProt P30550). Description: Displacement of 125 I- [Tyr4] from bombesin receptor 2 in human PC-3 cells assessed as inhibition by radioligand displacement assay. Format: cell-based. In short, it runs like this: (§3)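 Competition binding on membrane preparations from PC-3 or MDA-MB-231 cells against ¹²⁵I-[Tyr⁴]-bombesin, with conjugates at 10 μM–10 pM. IC50 was taken as the concentration giving 50 % inhibition of tracer binding.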
T1 sequence (P30550 whole entry): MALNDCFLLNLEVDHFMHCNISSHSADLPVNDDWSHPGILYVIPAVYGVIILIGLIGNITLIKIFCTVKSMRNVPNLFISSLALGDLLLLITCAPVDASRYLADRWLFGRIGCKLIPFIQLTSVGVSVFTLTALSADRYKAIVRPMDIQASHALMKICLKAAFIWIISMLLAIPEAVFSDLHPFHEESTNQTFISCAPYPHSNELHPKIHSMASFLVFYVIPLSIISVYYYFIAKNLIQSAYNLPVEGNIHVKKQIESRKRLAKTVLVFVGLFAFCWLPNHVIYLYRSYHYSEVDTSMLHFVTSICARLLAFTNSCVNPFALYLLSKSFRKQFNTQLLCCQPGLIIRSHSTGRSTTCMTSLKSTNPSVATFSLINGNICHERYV
(In general: Loss of bound radioactivity is the signal in a displacement assay; it reports binding, not function.)

The nature of data set [5]: Cytotoxicity against human MDA-MB-231 cells assessed as inhibition of cell growth incubated for 72 hrs and followed by treated with compound continued incubation for further 72 hrs (double treatment) after retreatment of compound by CellTiter 96 aqueous assay. Format: toxicity, cell-based. Put shortly: as §1
The nature of data set [6]: Biodistribution in mouse xenografted with human PC-3 cells assessed as tumour environment incubated for 24 hrs by LC-HRMS. As to conditions: in vivo. Format: ADME, organism-based, Neoplasm. Put shortly:
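Mice bearing PC-3 xenografts received a single 2 mg/kg i.p. dose. Blood, tumour, liver, kidneys, heart, lungs and pancreas were collected at 1, 6 and 24 h and pooled per group. Tissues were homogenised in water (1:2 w/v) and centrifuged. Released MMAE was measured by LC-HRMS and expressed as %ID/g (n = 3).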
For orientation: In xenograft studies the graft and the host belong to different species.

Data set [7] can be described thus: Toxicity in mouse xenografted with human PC-3 cells assessed as body weight loss at 1 mg/kg, ip administered relative to control. The settings on record: in vivo, 2 mg/kg, in the assay text read “2 mg/kg” for “1 mg/kg”. Format: organism-based. Put shortly:
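Toxicity in mice bearing subcutaneous PC-3 tumours after a single i.p. dose 9 days post-inoculation. Free drug at 1 mg/kg, conjugates at 2 mg/kg MMAE-content, in 5 % DMSO in water; solvent controls; eight per group. Body weight followed periodically. Endpoint at 20 % weight loss; behaviour (activity, coat, stool, paleness) also scored.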

Data set [8] in a line: Cytotoxicity against human MDA-MB-231 cells assessed as inhibition of cell growth incubated with compound for 72 hrs followed by further incubated for 72 hrs (single treatment) by CellTiter 96 aqueous assay. It is filed as toxicity, cell-based. In short, it runs like this: as §1
Data set [9] has as its system PC-3. Description: Antitumor activity against human PC-3 cells xenografted with mouse assessed as median survival days at 2 mg/kg, ip (reference value: 33 days).
The subject of data set [10] is PC-3. Description: Antitumor activity against human PC-3 cells xenografted in mouse assessed as reduction in tumour volume relative to control. Format: functional. Set-up: scale not given: the % may be the effect or the level left. In short, it runs like this: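 Acute study in mice bearing subcutaneous PC-3 tumours. Single i.p. dose (0.1 mL) 9 days after inoculation, at a mean tumour volume of 62 mm³. Eight per group, randomized. Conjugates at 2 mg/kg MMAE-content, free MMAE at 1 mg/kg, in 5 % DMSO in water; solvent controls. Calliper volume V = ab²×π/6. Sacrifice at 20 % weight loss or 2000 mm³.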

Data set [11] concerns the target T1, Gastrin-releasing peptide receptor. Briefly: Displacement of 125 I- [Tyr4] from bombesin receptor 2 in human MDA-MB-231 cells assessed as inhibition by radioligand displacement assay. It is filed as cell-based. Put shortly: as §3
A short description of data set [12]: Toxicity in mouse xenografted with human PC-3 cells assessed as skin rash at 0.5 mg/kg, ip administered upto 23 days. As to conditions: in vivo, 552 h.
Data set [13] can be described thus: Cytotoxicity against human PC-3 cells assessed as inhibition of cell growth incubated with compound for 72 hrs followed by further incubated for 72 hrs (single treatment) by CellTiter 96 aqueous assay. Format: toxicity, cell-based. In short, it runs like this:
as §1

Data set [14] is described as follows: Cytotoxicity against human PC-3 cells assessed as inhibition of cell growth incubated for 72 hrs and followed by treated with compound continued incubation for further 72 hrs (double treatment) after retreatment of compound by CellTiter 96 aqueous assay. It is filed as toxicity, cell-based. In short, it runs like this: as §1
In data set [15] the test system is PC-3. Briefly: Antitumor activity against human PC-3 cells xenografted in mouse assessed as reduction in tumour size at 0.5 mg/kg, ip administered upto 23 days relative to control. Format: functional. Also noted: scale not given: the % may be the effect or the level left. The settings on record: time <= 23 day. In short, it runs like this:
(§4)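 Chronic study in mice bearing subcutaneous PC-3 tumours. Dosing began 8 days after cell inoculation, at a mean tumour volume of 93 mm³. Seven per group, randomized. Four i.p. doses (0.1 mL) on days 8, 11, 16 and 23 of 0.5 mg/kg MMAE-content, in 5 % DMSO in water for injection; controls got solvent. Tumour volume by calliper, V = ab²×π/6.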

Data set [16] is described as follows: Metabolic stability in human plasma assessed as half life at 5 uM measured upto 24 hrs by LC-HRMS analysis. Format: ADME, cell-free. Put shortly: as §2
In data set [17] the test system is PC-3. Description: Antitumor activity against human PC-3 cells xenografted in mouse assessed as inhibition in tumour growth at 0.5 mg/kg, ip administered upto 23 days. It is filed as functional, organism-based. As to conditions: time <= 23.0 day. Put shortly:
as §4

In data set [18] the test system is PC-3. Description: Antitumor activity against human PC-3 cells xenografted in mouse assessed as reduction in tumour weight at 0.5 mg/kg, ip administered upto 23 days relative to control. Format: functional. Set-up: scale not given: the % may be the effect or the level left. As to conditions: time <= 23 day.

Calls of active or inactive are those of the source.

In the case of `CC[C@H](C)[C@@H]([C@@H](CC(=O)N1CCC[C@H]1[C@H](OC)[C@@H](C)C(=O)N[C@H](C)[C@@H](O)c1ccccc1)OC)N(C)C(=O)[C@@H](NC(=O)[C@H](C(C)C)N(C)C(=O)OCc1ccc(NC(=O)[C@H](CCCNC(N)=O)NC(=O)CNC(=O)[C@@H](CCC(=O)O)NC(=O)CCCCCN2C(=O)CC(SC[C@H](NC(C)=O)C(=O)NCCOCCOCCOCCOCCC(=O)N[C@H](Cc3ccccc3)C(=O)N[C@@H](CCC(N)=O)C(=O)N[C@@H](CC3=CNC4C=CC=CC34)C(=O)N[C@@H](C)C(=O)N[C@H](C(=O)NCC(=O)N[C@@H](Cc3c[nH]cn3)C(=O)N[C@@H](CC(C)C)[C@@H](O)CC(=O)N[C@@H](CC(C)C)C(N)=O)C(C)C)C2=O)cc1)C(C)C` (stereo not given in full), the half-inhibitory concentration (IC50) (usually the concentration at which inhibition is half-maximal) at 72 h in [1] came out at 885 nM; in [3], 428 nM. In addition, in data set [2], the half-life (commonly the time needed for the level to fall by half in the phase considered) at 5 µM amounted to 7.2 h. In addition, the IC50 amounted to 68.3 nM in data set [4] and 72.9 nM in data set [11]. Further, the IC50 at 144 h turned out to be 131 nM in data set [5], 164 nM in data set [8], 110 nM in data set [13] and 83.5 nM in data set [14]. Further, the Drug uptake result in data set [6] is recorded as “Active”. For the same compound, the values for the Activity in [7], in data set [10] and in data set [12] were below 20%, 26.3% and “Toxic”, respectively. Besides, the Survival in [9] was determined as 42 days.

Regarding `CC[C@H](C)[C@@H]([C@@H](CC(=O)N1CCC[C@H]1[C@H](OC)[C@@H](C)C(=O)N[C@H](C)[C@@H](O)c1ccccc1)OC)N(C)C(=O)[C@@H](NC(=O)[C@H](C(C)C)N(C)C(=O)OCc1ccc(NC(=O)[C@H](CCCNC(N)=O)NC(=O)[C@@H](NC(=O)[C@H](CCC(=O)O)NC(=O)CCCCCN2C(=O)CC(SC[C@H](NC(C)=O)C(=O)NCCOCCOCCOCCOCCC(=O)N[C@H](Cc3ccccc3)C(=O)N[C@@H](CCC(N)=O)C(=O)N[C@@H](CC3=CNC4C=CC=CC34)C(=O)N[C@@H](C)C(=O)N[C@H](C(=O)NCC(=O)N[C@@H](Cc3c[nH]cn3)C(=O)N[C@@H](CC(C)C)[C@@H](O)CC(=O)N[C@@H](CC(C)C)C(N)=O)C(C)C)C2=O)C(C)C)cc1)C(C)C` (stereo not given in full), the IC50 at 72 h was determined as 526 nM in data set [1] and 29.6 nM in data set [3]. For the same compound, the Activity is given as 59.8% in [15], 41.6% in data set [18], below 20% in data set [7] and 65.2% in data set [10]. In [16], the half-life at 5 µM is 4.6 h. Moreover, the 50% inhibitory concentration (IC50) in [4] was 59.4 nM; in data set [11] it was 69.5 nM. In addition, the outcome in data set [17] was Active. Besides, the IC50 at 144 h in data set [5] stood at 43.3 nM; in data set [8] it was 42.3 nM; in data set [13], 4.8 nM; in data set [14] it was 3.5 nM. Moreover, the Drug uptake result in data set [6] is listed as “Active”. Also, the Survival in data set [9] came out at 49 days.

Source of the values: ChEMBL document CHEMBL6071141, “In vitro and in vivo evaluation of Bombesin-MMAE conjugates for targeted tumour therapy” (Eur J Med Chem, 2024).
